Most compounds without a hit are left out; they make up all but 2.6% or so of the library.
INS-1E GSIS act: primary screen for activators of insulin secretion dependent on glucose, INS-1E cells, GLuc reporter luminescence | hit rate 0.61% among 370,000 | INS-1E GLuc reporter insulin secretion, 2-3 h | activation, % at 16.6 µM;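 active = lowest replicate activation of at least 40%, so every replicate reaches that level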;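 also: 0% = median of neutral control wells and 100% = median of IBMX positive control wells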
ERAP1 inh: inhibitors of human ERAP1 aminopeptidase; Q9NZ08; recombinant ERAP1, Leu-AMC fluorescence, 60 min; inhibition, % at 10.7 µM; hit rate 0.15% among 340,000; AID 652197;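 active = mean replicate inhibition of at least 30%, or all replicates individually reaching that 30% level; inactive = mean below 30% and not every replicate reaching it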;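 also: 0% = neutral control wells and 100% = L-leucinethiol positive control wells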
DENV2 CPE rescue: DENV2-induced cell death inhibition; hit rate 1.7% among 350,000; DENV2-infected cells, cytopathic effect rescue, plate reader; CPE inhibition, % at 9.99 µM; in the data active = CPE inhibition above about 20%, passing the limit was not always enough; inconclusive = no clear call, values can overlap the other calls; tested in BHK-21 cells;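 also: 0% = median of neutral control wells and 100% = median of positive control wells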
miR-122 sensor: miR-122 inhibition in Huh7 cells; AID 602342; Huh7 miR-122 Renilla luciferase sensor, 48 h; neutral wells = 0, positive control = 100; activation (reporter increase), % at 12.5 µM; hit rate 0.3% among 340,000;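 active = mean replicate activation score at least 90 and every replicate individually at or above 90; inconclusive = only one of the two criteria met; inactive = neither criterion met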;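 also: higher luciferase means less miR-122 activity so hits act as miR-122 inhibitors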
F508del corr: CFTR F508del correction in bronchial cells; activity (quench increase), % at 7.58 µM; hit rate 0.36% among 350,000; CFBE cells, YFP halide quenching; stimulated with forskolin plus potentiator P3; % fluorescence drop versus neutral controls;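 active = mean added fluorescence quench of at least 8% versus neutral control, with both replicates also reaching 8%; inconclusive = only one of the mean or replicate conditions met; inactive = mean below 8% and not both replicates reaching 8%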;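 also: cells transiently co-express mutant CFTR-F508del with the halide-sensitive YFP; corrector assay measuring rescue of mutant channel to the surface after 24 h compound exposure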
E-selectin induc: E-selectin induction on HUVECs | HUVEC E-selectin immunofluorescence imaging; normalized: neutral wells 0, TNF-alpha wells 100 | hit rate 0.37% among 260,000 | activation, % at 7.58 µM;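 active = mean E-selectin-positive cell signal at least 10% of the positive control, reached in at least 60% of replicates, without over 20% cell loss; inconclusive = no rule given, readout overlaps actives, possibly toxicity-flagged; inactive = the rest, including those meeting only one limit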
Target sequence (P16581 whole entry, looked up): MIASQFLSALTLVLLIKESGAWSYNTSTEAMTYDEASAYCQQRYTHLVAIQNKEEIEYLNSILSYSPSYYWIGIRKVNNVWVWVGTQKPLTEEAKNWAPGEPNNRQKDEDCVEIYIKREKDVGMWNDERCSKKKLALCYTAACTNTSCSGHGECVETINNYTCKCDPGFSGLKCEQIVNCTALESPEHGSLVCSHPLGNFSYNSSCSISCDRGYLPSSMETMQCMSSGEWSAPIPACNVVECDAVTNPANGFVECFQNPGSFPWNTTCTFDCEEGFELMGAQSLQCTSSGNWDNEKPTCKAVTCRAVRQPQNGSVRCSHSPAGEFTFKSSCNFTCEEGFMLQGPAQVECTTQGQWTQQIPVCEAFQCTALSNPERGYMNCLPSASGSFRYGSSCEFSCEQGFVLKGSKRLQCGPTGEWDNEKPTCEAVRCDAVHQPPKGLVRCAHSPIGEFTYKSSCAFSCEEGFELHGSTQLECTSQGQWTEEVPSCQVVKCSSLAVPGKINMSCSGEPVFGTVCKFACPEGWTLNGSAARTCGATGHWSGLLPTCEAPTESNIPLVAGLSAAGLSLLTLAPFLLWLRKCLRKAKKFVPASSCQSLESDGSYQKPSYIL
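Test system: HUVEC | Signal: Immunofluorescence imaging | Read-out: Percent E-selectin-positive cells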
Active calls of the source: *; [ ] = remark or other dose.

For CC(=O)N1C[C@H]2CON(C)[C@H]2C[C@H]1c1cccc(-c2ccc(C#N)cc2)c1 the results were INS-1E GSIS act 4, ERAP1 inh 2, DENV2 CPE rescue 21*, miR-122 sensor -9, F508del corr 0 and E-selectin induc 2.
For CN1c2ccc(-c3ccccc3F)cc2[C@@H]2[C@@H](CCN2C(=O)c2cccc(F)c2)[C@@H]1CO the results were INS-1E GSIS act -9, DENV2 CPE rescue 76*, miR-122 sensor 7[16.7 µM], F508del corr -2 and E-selectin induc 0.
`Cc1ccc(S(=O)(=O)Nc2ccc3c(c2)CC(=O)N([C@H](C)CO)C[C@H](C)[C@@H](CN(C)S(=O)(=O)c2ccc(C)cc2)O3)cc1` gave INS-1E GSIS act 3, ERAP1 inh -1, DENV2 CPE rescue 67*, miR-122 sensor 0[16.7 µM], F508del corr 0 and E-selectin induc 0.
For COc1ccc(CN(C)C[C@@H]2OCCCC[C@@H](C)Oc3ccc(NS(=O)(=O)c4cccs4)cc3C(=O)N([C@@H](C)CO)C[C@H]2C)cc1 the results were INS-1E GSIS act -14, ERAP1 inh 1, DENV2 CPE rescue 27*, miR-122 sensor -11[16.7 µM], F508del corr -2 and E-selectin induc 0.
For Cc1ccc(/C=C2\SC(=S)N(CCCC(=O)Nc3cccc(C(=O)O)c3)C2=O)cc1 the results were INS-1E GSIS act -19, ERAP1 inh -5, DENV2 CPE rescue 85*, miR-122 sensor -11, F508del corr 0 and E-selectin induc 0.
For O=[N+]([O-])c1ccc(S(=O)(=O)c2ccccc2)nc1 the results were INS-1E GSIS act 77*, ERAP1 inh -4, DENV2 CPE rescue -7, F508del corr -2 and E-selectin induc 0.
Screening Cc1cccc(-n2ncc3c2CCCC3NC(=O)C2(C(N)=O)CC2)c1C (stereo not drawn) returned INS-1E GSIS act -17, ERAP1 inh -2, DENV2 CPE rescue 3 and F508del corr 2.
CCN(CC)C(=O)c1cn(-c2cccc(OC)c2)c(=O)c2ccccc12 was read as ERAP1 inh -3, DENV2 CPE rescue -4, F508del corr 2 and E-selectin induc 67*.
Screening CC(C)CC#Cc1ccc2c(c1)O[C@@H](CN(C)C)[C@@H](C)CN([C@@H](C)CO)S2(=O)=O returned INS-1E GSIS act -2, ERAP1 inh 1, DENV2 CPE rescue 27*, miR-122 sensor -9[16.7 µM], F508del corr -3 and E-selectin induc 0.
`COc1cc(C)c(Cl)cc1S(=O)(=O)NCc1ccco1` gave miR-122 sensor 105*.
For CCn1c(CCC(=O)O)nc2cc(S(=O)(=O)N3CCOCC3)ccc21 the results were ERAP1 inh 1, DENV2 CPE rescue 13, miR-122 sensor -7, F508del corr 0 and E-selectin induc 117*.
For C[C@H](CO)N1C[C@H](C)[C@@H](CN(C)S(=O)(=O)c2cccs2)OCCCC[C@H](C)Oc2ccc(NS(=O)(=O)c3ccc(Cl)cc3)cc2C1=O the results were INS-1E GSIS act -19, ERAP1 inh -1, DENV2 CPE rescue 13, miR-122 sensor 5[16.7 µM] and F508del corr -3.
C[C@H](CO)N1C[C@H](C)[C@@H](CN(C)S(=O)(=O)c2ccc(Cl)cc2)Oc2ccc(NC(=O)C3CCCCC3)cc2C1=O was read as INS-1E GSIS act -19, ERAP1 inh 2, DENV2 CPE rescue -5, miR-122 sensor 0[16.7 µM] and F508del corr 1.
For O=S(Cc1ccccc1)CC(O)(c1ccccc1)c1ccccc1 (stereo not drawn) the results were miR-122 sensor 8.
Screening Clc1cccc(-c2ccc(C=Nc3ccc(N4CCOCC4)cc3)o2)c1Cl returned INS-1E GSIS act 4, ERAP1 inh -1, DENV2 CPE rescue -4, F508del corr 14* and E-selectin induc 1.
For O[C@H]1C[C@H](c2ccccc2)N(CC2CCCCC2)C[C@@H]1n1cc(C2CC2)nn1 the results were INS-1E GSIS act 143*, DENV2 CPE rescue 6, miR-122 sensor -1 and F508del corr -6.
For CC=Cc1ccc2n(c1=O)C[C@@H]1[C@@H](CO)[C@H](C(=O)Nc3ccc(-c4ccccc4)cc3)[C@H]2N1CC (mixture of isomers) the results were INS-1E GSIS act -19, ERAP1 inh 0, DENV2 CPE rescue 7, F508del corr 0 and E-selectin induc 0.
Screening CC(=O)NCc1ccc(C(=O)COC(=O)COc2ccccc2)s1 returned INS-1E GSIS act 1, ERAP1 inh -4, DENV2 CPE rescue -8, F508del corr -2 and E-selectin induc 0.
COc1ccccc1C(=O)Nc1ccc2c(c1)OC[C@@H](C)N(CC1CC1)C[C@H](C)[C@H](OC)CN(C)C2=O was read as INS-1E GSIS act 2, miR-122 sensor -7[16.7 µM], F508del corr -1 and E-selectin induc 0.
COc1ccc(NS(=O)(=O)c2ccc3ccccc3c2)c2ncccc12 was read as INS-1E GSIS act 8, ERAP1 inh 1, DENV2 CPE rescue 0, miR-122 sensor 104* and F508del corr -5.
Screening CNC[C@H]1Oc2ccc(NC(=O)CCCN(C)C)cc2C(=O)N([C@@H](C)CO)C[C@H]1C returned INS-1E GSIS act 14, ERAP1 inh 0, DENV2 CPE rescue -7, miR-122 sensor -3[16.7 µM], F508del corr 3 and E-selectin induc 0.
CNC(=O)C[C@H]1CC[C@H]2[C@@H](COc3ccc(NC(=O)Nc4c(C)noc4C)cc3C(=O)N2C)O1 was read as INS-1E GSIS act -7, DENV2 CPE rescue -1, miR-122 sensor -17[16.7 µM], F508del corr 1 and E-selectin induc 0.
For COCc1[nH]nc2c1C(c1ccc(C)cc1)NC2=O (stereo not drawn) the results were INS-1E GSIS act 50*, ERAP1 inh -1, DENV2 CPE rescue inconclusive, F508del corr -1 and E-selectin induc 0.
